Test results reported in ChEMBL document CHEMBL1799968, “Dimethyl-diphenyl-propanamide derivatives as nonsteroidal dissociated glucocorticoid receptor agonists” (J Med Chem, 2010).

How the values were obtained:
[1] = target: T1, Androgen receptor (Homo sapiens, UniProt P10275); experiment: Binding affinity to androgen receptor by fluorescence polarization assay
T1 sequence (P10275 whole entry): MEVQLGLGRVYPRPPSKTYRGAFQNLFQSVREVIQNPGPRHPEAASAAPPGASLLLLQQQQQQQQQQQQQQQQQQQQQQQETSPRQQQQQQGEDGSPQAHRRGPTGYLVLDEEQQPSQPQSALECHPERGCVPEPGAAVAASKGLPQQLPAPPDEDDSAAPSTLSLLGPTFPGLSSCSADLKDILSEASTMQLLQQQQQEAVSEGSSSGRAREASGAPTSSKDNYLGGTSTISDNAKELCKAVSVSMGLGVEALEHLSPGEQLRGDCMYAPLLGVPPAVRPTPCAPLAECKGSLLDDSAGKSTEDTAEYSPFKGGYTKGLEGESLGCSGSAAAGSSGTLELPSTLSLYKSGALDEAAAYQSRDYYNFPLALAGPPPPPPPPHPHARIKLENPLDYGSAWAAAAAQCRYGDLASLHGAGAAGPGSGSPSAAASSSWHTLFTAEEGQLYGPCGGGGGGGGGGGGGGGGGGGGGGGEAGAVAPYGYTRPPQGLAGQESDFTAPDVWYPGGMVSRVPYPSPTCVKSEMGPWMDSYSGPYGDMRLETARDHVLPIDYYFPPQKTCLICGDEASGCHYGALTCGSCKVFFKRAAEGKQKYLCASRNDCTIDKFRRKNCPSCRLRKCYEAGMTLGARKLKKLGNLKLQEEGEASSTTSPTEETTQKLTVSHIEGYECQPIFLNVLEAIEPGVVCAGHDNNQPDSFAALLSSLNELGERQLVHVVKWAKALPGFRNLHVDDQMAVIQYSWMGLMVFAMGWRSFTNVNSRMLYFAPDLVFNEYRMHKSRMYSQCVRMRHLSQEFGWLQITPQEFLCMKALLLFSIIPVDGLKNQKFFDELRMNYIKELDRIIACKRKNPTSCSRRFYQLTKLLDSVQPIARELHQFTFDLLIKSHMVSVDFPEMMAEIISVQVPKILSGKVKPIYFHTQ
How it was run: (§1)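 Fluorescence polarization competition of test compound against a fluorescently labelled ligand for binding to full-length receptor or its ligand-binding domain.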

[2] = target: T2, Estrogen receptor (Homo sapiens, UniProt P03372); experiment: Binding affinity to ERalpha by fluorescence polarization assay; how it was run: as §1
T2 sequence (P03372 whole entry): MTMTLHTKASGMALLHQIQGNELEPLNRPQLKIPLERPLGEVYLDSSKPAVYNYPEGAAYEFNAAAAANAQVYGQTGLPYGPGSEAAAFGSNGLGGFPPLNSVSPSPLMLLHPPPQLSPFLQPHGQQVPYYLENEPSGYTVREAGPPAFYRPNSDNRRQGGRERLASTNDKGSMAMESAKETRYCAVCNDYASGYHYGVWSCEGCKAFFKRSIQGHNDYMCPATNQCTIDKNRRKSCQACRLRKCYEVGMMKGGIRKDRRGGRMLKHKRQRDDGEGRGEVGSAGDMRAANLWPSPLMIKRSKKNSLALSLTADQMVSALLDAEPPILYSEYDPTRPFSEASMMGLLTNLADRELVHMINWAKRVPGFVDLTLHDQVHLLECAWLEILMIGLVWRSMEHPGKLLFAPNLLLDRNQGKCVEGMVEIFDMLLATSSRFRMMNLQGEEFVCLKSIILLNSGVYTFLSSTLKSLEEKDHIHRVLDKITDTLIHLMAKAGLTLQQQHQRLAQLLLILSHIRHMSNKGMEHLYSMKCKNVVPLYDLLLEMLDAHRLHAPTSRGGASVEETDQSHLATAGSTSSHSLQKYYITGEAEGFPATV

[3] = target: T3, Progesterone receptor (Homo sapiens, UniProt P06401); experiment: Binding affinity to progesterone receptor by fluorescence polarization assay; how it was run: as §1
T3 sequence (P06401 whole entry): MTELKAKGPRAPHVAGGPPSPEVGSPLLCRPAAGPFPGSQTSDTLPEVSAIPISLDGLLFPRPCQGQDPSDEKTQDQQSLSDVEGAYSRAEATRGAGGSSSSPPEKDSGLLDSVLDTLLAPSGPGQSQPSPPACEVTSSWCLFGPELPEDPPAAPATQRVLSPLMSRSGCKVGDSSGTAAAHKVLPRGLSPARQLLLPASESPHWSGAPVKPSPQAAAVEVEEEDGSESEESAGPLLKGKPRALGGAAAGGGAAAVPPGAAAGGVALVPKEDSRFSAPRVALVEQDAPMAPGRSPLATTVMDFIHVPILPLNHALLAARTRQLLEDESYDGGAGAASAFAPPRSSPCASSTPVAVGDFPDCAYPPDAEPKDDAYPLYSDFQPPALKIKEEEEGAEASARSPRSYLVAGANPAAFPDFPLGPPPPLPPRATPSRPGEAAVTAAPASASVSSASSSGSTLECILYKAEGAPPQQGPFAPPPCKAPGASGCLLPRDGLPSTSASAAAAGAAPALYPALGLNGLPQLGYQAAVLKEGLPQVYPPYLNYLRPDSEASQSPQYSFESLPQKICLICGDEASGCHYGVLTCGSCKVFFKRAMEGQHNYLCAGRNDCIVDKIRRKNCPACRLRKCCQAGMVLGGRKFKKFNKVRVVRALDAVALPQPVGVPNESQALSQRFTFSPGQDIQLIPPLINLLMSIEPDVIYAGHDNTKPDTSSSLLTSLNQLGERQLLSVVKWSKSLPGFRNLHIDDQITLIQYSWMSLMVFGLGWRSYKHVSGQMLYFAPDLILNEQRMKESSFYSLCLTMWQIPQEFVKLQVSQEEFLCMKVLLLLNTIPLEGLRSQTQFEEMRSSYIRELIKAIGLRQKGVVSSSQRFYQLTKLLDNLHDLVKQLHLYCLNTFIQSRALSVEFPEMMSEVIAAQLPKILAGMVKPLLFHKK

[4] = target: T4, Mineralocorticoid receptor (Homo sapiens, UniProt P08235); experiment: Agonist activity at mineralocorticoid receptor in human A549 cells; type: functional, cell-based
T4 sequence (P08235 whole entry): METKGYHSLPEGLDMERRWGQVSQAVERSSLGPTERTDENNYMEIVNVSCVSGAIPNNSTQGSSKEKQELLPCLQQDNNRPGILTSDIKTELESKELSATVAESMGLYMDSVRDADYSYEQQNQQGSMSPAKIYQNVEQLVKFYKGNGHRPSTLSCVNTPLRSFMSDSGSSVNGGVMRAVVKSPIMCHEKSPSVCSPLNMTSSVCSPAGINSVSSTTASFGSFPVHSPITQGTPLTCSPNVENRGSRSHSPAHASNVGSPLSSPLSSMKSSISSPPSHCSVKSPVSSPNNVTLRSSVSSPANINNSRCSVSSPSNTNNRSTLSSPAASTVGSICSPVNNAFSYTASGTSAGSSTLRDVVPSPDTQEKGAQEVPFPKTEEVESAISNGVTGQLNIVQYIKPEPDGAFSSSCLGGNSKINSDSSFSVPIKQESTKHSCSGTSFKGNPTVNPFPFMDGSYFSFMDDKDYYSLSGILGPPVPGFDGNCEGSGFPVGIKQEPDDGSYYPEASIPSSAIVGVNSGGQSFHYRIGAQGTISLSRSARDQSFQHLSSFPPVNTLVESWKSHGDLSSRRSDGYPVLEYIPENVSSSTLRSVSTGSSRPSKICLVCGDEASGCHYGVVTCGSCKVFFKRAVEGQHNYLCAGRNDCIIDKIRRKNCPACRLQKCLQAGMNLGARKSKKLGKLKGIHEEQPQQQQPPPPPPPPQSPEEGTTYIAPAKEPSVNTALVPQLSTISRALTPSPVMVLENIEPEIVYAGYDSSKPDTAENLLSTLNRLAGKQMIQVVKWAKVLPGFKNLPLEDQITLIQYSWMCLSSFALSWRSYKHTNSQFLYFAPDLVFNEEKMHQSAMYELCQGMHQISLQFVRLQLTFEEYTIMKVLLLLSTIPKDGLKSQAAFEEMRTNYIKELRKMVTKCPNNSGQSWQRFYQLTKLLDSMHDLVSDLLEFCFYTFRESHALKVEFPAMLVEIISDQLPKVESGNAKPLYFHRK

[5] = tested on: Rattus norvegicus; experiment: Antiinflammatory activity against carrageenan-induced paw edema Sprague-Dawley rat model assessed as inhibition of hind paw swelling at 30 mg/kg, po measured after 5 hrs post carrageenan challenge; type: functional
How it was run: (§2)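 Male SD rats, fasted overnight plus up to 6 h more. Baseline hind paw volume taken by water plethysmometer. A single oral dose was given in a biologically acceptable medium. 2 h later, under anaesthesia, 1% carrageenan in PBS was injected subcutaneously into both hind paws. Volume was read 3 h post challenge, and swelling was taken as post-challenge minus baseline.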

[6] = tested on: Rattus norvegicus; experiment: Toxicity in Sprague-Dawley rat assessed as induction of TAT activity in liver homogenates at 30 mg/kg, po after 6 hrs; type: organism-based; set-up: dose 30 mg/kg, route oral; settings: in vivo
How it was run: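 Male SD rats, fasted, single oral dose. Liver was biopsied 6 h postdose, snap frozen, homogenised in 150 mM KCl and centrifuged. Protein-normalised supernatants were assayed for TAT activity, read as OD at 340 nm. Values are given as % of TAT activity in prednisolone-treated (30 mg/kg) rats.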

[7] = tested on: Rattus norvegicus; experiment: Toxicity in Sprague-Dawley rat assessed as increase in serum glucose level at 30 mg/kg, po after 6 hrs; type: organism-based; set-up: dose 30 mg/kg, route oral; settings: in vivo
How it was run: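 Male SD rats, fasted overnight plus up to 6 h, were given a single oral dose in a biologically acceptable medium. At 6 h they were euthanised with CO2, and blood was taken by intracardiac puncture. Serum glucose was measured by the hexokinase method on an automated chemistry analyzer.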

[8] = tested on: Rattus norvegicus; experiment: Antiinflammatory activity in po dosed carrageenan-induced paw edema Sprague-Dawley rat model assessed as inhibition of hind paw swelling after 5 hrs post carrageenan challenge; type: functional; how it was run: as §2

Row | Compound | Ki [1] | Ki [2] | Ki [3] | EC50 [4] | inhibition (INH) ([5]; 30 mg/kg) | inhibition in vivo at 30 mg/kg ([5]; Rattus norvegicus, Sprague-Dawley, po, 5 h) | Activity [6] | Activity [7] | ED50 [8]
1 | CC(C)(C(=O)Nc1nncs1)[C@@H](c1ccccc1)c1ccc(O)c(F)c1 | 993 nM | > 50000 nM | 55 nM | > 5000 nM |  |  |  |  | 
2 | C[C@]12C=CC(=O)C=C1CC[C@@H]1[C@@H]2[C@@H](O)C[C@@]2(C)[C@H]1CC[C@]2(O)C(=O)CO [PREDNISOLONE] |  | > 5000 nM |  | 2 nM | 42% | 57% | Toxic | Toxic | 19 mg/kg
